Results collected from several papers.
Lines come from different studies, so protocols differ.
Organism: Staphylococcus aureus
Observed: microbial growth

O=C1NN=C(N=Cc2ccccc2)C1=NNn1c(-c2ccccc2)nc2ccccc2c1=O  MIC (broth dilution; 24 h): 57.1 µM
Cc1ccc(C)n1-c1ccc(-c2nnc(-c3ccc(Br)cc3)[nH]2)cc1  MIC (broth dilution; ATCC11632; 18 h): 1 µg/mL
CC(C)Oc1c(NC(=O)c2ccc(NC(=O)[C@H](CC(N)=O)NC(=O)c3ccc(NC(=O)c4ccc(C5(C(F)(F)F)N=N5)cc4)cc3)cc2)ccc(C(=O)Nc2ccc(C(=O)O)cc2)c1O  MIC (ATCC29213): > 64 µg/mL
N#C/C(=C\c1ccc(O)c(O)c1)C(=O)NCc1ccccc1  MIC (NCTC8325): > 30 µM
CN[C@H](CC(C)C)C(=O)N[C@H]1C(=O)N[C@@H](CC(N)=O)C(=O)N[C@H]2C(=O)N[C@H]3C(=O)N[C@H](C(=O)N[C@H](C(=O)O)c4cc(O)cc(O)c4-c4cc3ccc4O)[C@H](O)c3ccc(c(Cl)c3)Oc3cc2cc(c3O[C@@H]2O[C@H](CO)[C@@H](O)[C@H](O)[C@H]2O[C@H]2C[C@](C)(N)[C@H](O)[C@H](C)O2)Oc2ccc(cc2Cl)[C@H]1O  MIC (broth dilution; ATCC43300 MRSA; 18 h): 1 µg/mL
Cc1ccc(-n2nc(C(C)(C)C)cc2NC(=O)Nc2ccc(OCCN3CCOCC3)c3ccccc23)cc1  MIC (NCTC8325): > 30 µM
CC(C)Oc1c(NC(=O)c2ccc(NC(=O)[C@H](CC(N)=O)NC(=O)c3ccc(CNC(=O)c4ccc(C#N)cc4)cc3)cc2)ccc(C(=O)Nc2ccc(C(=O)O)cc2)c1O  MIC (ATCC29213): > 64 µg/mL
COc1ccc(NCc2ccc(Oc3ccccn3)cc2)cc1  MIC: > 3.1 µg/mL
CCc1cnn2c(NCc3ccc[n+]([O-])c3)cc(N3CCCC[C@H]3CCO)nc12  MIC (NCTC8325): > 30 µM
CO[C@H]1[C@H](O[C@H]([C@H]2O[C@@H](n3ccc(=O)[nH]c3=O)[C@H](O)[C@@H]2O)[C@H](NCCCNC(=O)[C@@H](NC(=O)[C@@H](NC(=O)N[C@H](C(=O)O)C(C)C)[C@@H]2CCN=C(N)N2)[C@@H](OC(=O)CCCCCCCCCCCCN(O)C(=N)N)C(C)C)C(=O)O)O[C@H](CN)[C@H]1O  MIC (NEWMAN): 18 µg/mL
CC1(C)S[C@@H]2[C@H](NC(=O)[C@H](N)c3ccccc3)C(=O)N2[C@H]1C(=O)O  MIC (broth dilution; ATCC29213): 1 µg/mL
COc1ccc(-c2nc3ccc(C)cc3[nH]2)cc1O  MIC (broth dilution; ATCC29213 MSSA): 64 µg/mL
CN(C)[C@@H]1C(O)=C(C(N)=O)C(=O)[C@@]2(O)C(O)=C3C(=O)c4c(O)cccc4[C@@](C)(O)[C@H]3C[C@@H]12  MIC (NCTC8325): 0.5 µM
O=C1NC(=S)S/C1=C\c1c2ccccc2c(-c2ccc(N(c3ccccc3)c3ccccc3)cc2)c2ccccc12  MIC (broth dilution; ATCC25923): > 1000 µg/mL
Oc1ccc(-c2nc(-c3ccc(F)cc3)c(-c3ccncc3)[nH]2)cc1  MIC (NCTC8325): > 30 µM
COc1ccc(-c2nc3ccccc3[nH]2)cc1OC  MIC (broth dilution; ATCC29213 MSSA): 128 µg/mL
O=[N+]([O-])c1cnc2ccc(F)cc2c1O  MIC: > 128 µg/mL
CNC(=O)c1ccc2c(c1)NC(=O)/C2=C(\Nc1cccc(CN(C)C)c1)c1ccccc1  MIC (NCTC8325): > 30 µM
CCCCCCC#Cc1cncc(-c2nnc(SCc3ccc(Cl)cc3)n2C2CC2)c1  MIC (MRSA; drug-resistant strain): ≥ 20 µg/mL
COc1cc(N2CCC(N3CCN(C)CC3)CC2)ccc1Nc1ncc(Cl)c(Nc2ccccc2S(=O)(=O)C(C)C)n1  MIC (NCTC8325): > 30 µM
C/C=C(\C)c1cc(OC(=O)c2c(C)c(Cl)c(O)c(Cl)c2O)c(C)c(O)c1C(=O)O  MIC (broth dilution; CCARM3090): 64 µg/mL
